According to ChEMBL document CHEMBL3808360, “Discovery of Potent Non-Nucleoside Inhibitors of Dengue Viral RNA-Dependent RNA Polymerase from a Fragment Hit Using Structure-Based Drug Design” (J Med Chem, 2016):
Active and inactive are the calls of the source. The rule behind the calls is not given here.

Key:
[1] = Dissociation constant, pKa of the compound; type: physicochemical
[2] = Inhibition of RdRp activity of Dengue virus 4 full length NS5 preincubated for 15 mins followed by RNA and NTP addition measured after 120 mins; design: species or system dengue virus type 4
Method in brief: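 Reaction with 100 nM DENV4 full-length NS5 and 100 nM in vitro transcribed DENV4 mini-genome RNA template (575 nt, linked 5'-3' UTRs). NTPs: 20 µM each ATP, GTP and UTP plus 5 µM ATTO-CTP. Compound (two-fold series from 20 or 100 µM) preincubated with enzyme 15 min at room temperature. RNA/NTP mix added; run 120 min. Stopped with alkaline phosphatase stop buffer, 60 min. Fluorescence read at ex 422/em 566 nm. Duplicate wells; IC₅₀ from variable-slope sigmoidal fit.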

[3] = Lipophilicity, log D of the compound at pH 7.4; type: physicochemical; conditions: buffer
dengue virus type 1 [4] = experiment: Antiviral activity against Dengue virus 1 MY97-10245 infected in human A549 cells assessed as reduction in DENV envelope protein level after 48 hrs; type: functional, organism-based; conditions: MY97-10245, A549, 48 h
Method in brief: (§1)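 A549 cells (~7×10^3/well) seeded in Ham's F-12K with 2% FBS, 1 mM L-glutamine and 1% penicillin-streptomycin, held overnight at 37°C, 5% CO₂. Infected at 24 h post-seeding (DENV1 MOI 0.5, DENV2 MOI 0.3, DENV3 MOI 1, DENV4 MOI 0.5). Compound added at once as a 10-point, 3-fold series, 0.5% DMSO final. Fixed at 48 h with 4% paraformaldehyde. Stained with Dylight 488-4G2 anti-envelope antibody and DRAQ5 nuclear stain. Envelope protein quantified by high-content imaging; EC₅₀ calculated.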

[5] = Binding affinity to biotinylated Dengue virus 4 NS5 RdRp by surface plasmon resonance analysis; design: species or system dengue virus type 4
Method in brief: (§2)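 Blank reference cell. Compound run as a 7-point 2-fold series, typically from 200 µM, with zero-concentration subtraction. Flow 30 µL/min, 45 s contact, 60-600 s dissociation, run from low to high concentration.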

dengue virus type 2 [6] = experiment: Antiviral activity against Dengue virus 2 MY97-10340 infected in human A549 cells assessed as reduction in DENV envelope protein level after 48 hrs; type: functional, organism-based; conditions: MY97-10340, A549, 48 h; method in brief: as §1
[7] = Apparent permeability across apical to basolateral side in human Caco2 cells at pH 7.4; type: ADME, cell-based; conditions: Caco-2, pH 7.4
Method in brief: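 Apical-to-basal Caco-2 permeability measured at pH 7.4.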

dengue virus type 4 [8] = experiment: Antiviral activity against Dengue virus 4 MY01-22713 infected in human A549 cells assessed as reduction in DENV envelope protein level after 48 hrs; type: functional, organism-based; conditions: MY01-22713, A549, 48 h; method in brief: as §1
dengue virus type 3 [9] = experiment: Antiviral activity against Dengue virus 3 MY05-34640 infected in human A549 cells assessed as reduction in DENV envelope protein level after 48 hrs; type: functional, organism-based; conditions: MY05-34640, A549, 48 h; method in brief: as §1
[10] = Binding affinity to Dengue virus 4 NS5 RdRp (274 to 900 residues) by ITC method; design: species or system dengue virus type 4
Method in brief: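 DENV-4 RdRp (residues 274-900) at 30-50 µM in the cell, in 20 mM HEPES pH 7.0, 300 mM NaCl, 2 mM TCEP, DMSO matched to ligand. Ligand diluted from a 50 mM DMSO stock into the same buffer, typically 2.5 mM in the syringe. Run at 25°C: one 0.4 µl injection, then 15 × 2.6 µl. Heat of dilution into buffer subtracted.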

[11] = Binding affinity to Dengue virus 3 NS5 RdRp by surface plasmon resonance analysis; design: species or system dengue virus type 3; method in brief: as §2
[12] = Inhibition of RdRp activity of Dengue virus 3 NS5; design: species or system dengue virus type 3
dengue virus type 1 [13] = experiment: Antiviral activity against Dengue virus 1 MY97-10245 infected in human A549 cells assessed as reduction in DENV envelope protein level up to 50 uM after 48 hrs; type: functional, organism-based; method in brief: as §1
dengue virus type 4 [14] = experiment: Antiviral activity against Dengue virus 4 MY01-22713 infected in human A549 cells assessed as reduction in DENV envelope protein level up to 50 uM after 48 hrs; type: functional, organism-based; method in brief: as §1
dengue virus type 2 [15] = experiment: Antiviral activity against Dengue virus 2 MY97-10340 infected in human A549 cells assessed as reduction in DENV envelope protein level up to 50 uM after 48 hrs; type: functional, organism-based; method in brief: as §1
dengue virus type 3 [16] = experiment: Antiviral activity against Dengue virus 3 MY05-34640 infected in human A549 cells assessed as reduction in DENV envelope protein level up to 50 uM after 48 hrs; type: functional, organism-based; method in brief: as §1
[17] = Binding affinity to N-terminal AviTag Dengue virus 3 NS5 RdRp (263 to 900 residues) expressed in Escherichia coli BL21 cells by surface plasmon resonance analysis; design: species or system dengue virus type 3; method in brief: as §2
[18] = Inhibition of RdRp activity of Dengue virus 4 of NS5 preincubated with enzyme followed by RNA and NTP addition; design: species or system dengue virus type 4
[19] = Inhibition of RdRp activity of Dengue virus 2 NS5 preincubated for 15 mins followed by RNA and NTP addition measured after 120 mins; design: species or system dengue virus type 2
[20] = Inhibition of RdRp activity of Dengue virus 3 NS5 preincubated for 15 mins followed by RNA and NTP addition measured after 120 mins; design: species or system dengue virus type 3
[21] = Inhibition of RdRp activity of Dengue virus 1 NS5 preincubated for 15 mins followed by RNA and NTP addition measured after 120 mins; design: species or system dengue virus type 1
[22] = Cytotoxicity against human HepG2 cells; type: cell-based

SMILES: COc1cc(C)c(-c2ncc[nH]2)cc1-c1ccc(C#CCO)s1
- pKa [1]: 6.6
- IC50 [2]: 44 µM
- logD [3]: 3.6

SMILES: COc1cc(OC)c(-c2ccc(C#CCO)s2)cc1C(=O)NS(=O)(=O)c1ccccc1
- pKa [1]: 4.8
- EC50 (dengue virus type 1 [4]): 15 µM
- IC50 [2]: 0.25 µM
- logD [3]: 1.5
- Kd [5]: 0.09 µM
- EC50 (dengue virus type 2 [6]): 37 µM
- Papp A→B [7]: 10.8 ×10⁻⁶ cm/s
- EC50 (dengue virus type 4 [8]): 14 µM
- EC50 (dengue virus type 3 [9]): 7.3 µM

SMILES: O=C(O)Cc1cc(CC(=O)O)cc(-c2ccccc2)c1
- IC50 [2]: 177 µM
- Kd [10]: 154 µM

SMILES: COc1cc(C)c(S(=O)(=O)NC(C)=O)cc1-c1ccc(C#CCO)s1
- pKa [1]: 4.8
- IC50 [2]: 2.5 µM
- logD [3]: 0.78

SMILES: O=C(O)Cc1cc(CC(=O)O)cc(-c2cccs2)c1
- IC50 [2]: 15 µM
- Kd [10]: 28 µM

SMILES: O=C(O)Cc1cc(CC(=O)O)cc(-c2ccc(Br)s2)c1
- IC50 [2]: 39 µM
- Kd [10]: 46 µM

SMILES: O=C(O)Cc1cc(CC(=O)O)cc(-c2ccccc2Cl)c1
- IC50 [2]: 192 µM

SMILES: N#Cc1ccc(-c2cc(CC(=O)O)cc(CC(=O)O)c2)s1
- IC50 [2]: 199 µM
- Kd [10]: 134 µM

SMILES: O=C(O)Cc1ccc(O)c(-c2ccccc2)c1
- Kd [11]: 200 µM
- IC50 [12]: 769 µM

SMILES: COc1cc(C)c(C(=O)NS(C)(=O)=O)cc1-c1ccc(C#CCO)s1
- pKa [1]: 4
- EC50 (dengue virus type 1 [4]): > 50 µM
- Activity (dengue virus type 1 [13]): inactive
- Activity (dengue virus type 4 [14]): inactive
- IC50 [2]: 0.34 µM
- logD [3]: 0.8
- Kd [5]: 0.12 µM
- Kd [10]: 2 µM
- Activity (dengue virus type 2 [15]): inactive
- Activity (dengue virus type 3 [16]): inactive
- EC50 (dengue virus type 2 [6]): > 50 µM
- Papp A→B [7]: 0.5 ×10⁻⁶ cm/s
- EC50 (dengue virus type 4 [8]): > 50 µM
- EC50 (dengue virus type 3 [9]): > 50 µM

SMILES: COc1ccc(CC(=O)O)cc1-c1ccc(C#CCO)s1
- IC50 [2]: 7.5 µM
- Kd [5]: 2.2 µM
- Kd [10]: 14 µM
- Papp A→B [7]: 2.73 ×10⁻⁶ cm/s

SMILES: O=C(O)Cc1cc(CC(=O)O)cc(-c2ccco2)c1
- IC50 [2]: 211 µM
- Kd [10]: 552 µM

SMILES: COc1ccc(CC(=O)O)cc1-c1ccccc1
- Kd [17]: 613 µM
- IC50 [18]: 734 µM

SMILES: Cc1ccc(-c2cc(CC(=O)O)cc(CC(=O)O)c2)s1
- IC50 [2]: 96 µM

SMILES: COc1cc(C)c(-c2noc(=O)[nH]2)cc1-c1ccc(C#CCO)s1
- pKa [1]: 5.5
- IC50 [2]: 3.2 µM
- logD [3]: 1.9

SMILES: COc1ccc(-c2nnn[nH]2)cc1-c1ccc(C#CCO)s1
- IC50 [2]: 2.4 µM
- Papp A→B [7]: 1.39 ×10⁻⁶ cm/s

SMILES: COc1ccc(C(=O)O)cc1-c1ccc(C#CCO)s1
- pKa [1]: 4.2
- IC50 [2]: 2.3 µM
- logD [3]: 0.79
- Kd [5]: 1.7 µM
- Kd [10]: 3.8 µM

SMILES: O=C(O)Cc1cc(CC(=O)O)cc(-c2ccc(C#CCO)s2)c1
- IC50 [19]: 2.2 µM
- IC50 [20]: 0.5 µM
- IC50 [21]: 0.3 µM
- Papp A→B [7]: 0.51 ×10⁻⁶ cm/s

SMILES: O=C(O)Cc1cc(CC(=O)O)cc(-c2ccc(Cl)cc2)c1
- IC50 [2]: 62 µM

SMILES: O=C(O)Cc1cc(CC(=O)O)cc(-c2ccc(C#CCCO)s2)c1
- IC50 [2]: 29 µM
- Kd [10]: 34 µM

SMILES: COc1cc(C)c(C(=O)O)cc1-c1ccc(C#CCO)s1
- pKa [1]: 4.2
- Activity (dengue virus type 1 [13]): inactive
- Activity (dengue virus type 4 [14]): inactive
- IC50 [2]: 0.53 µM
- logD [3]: 1.2
- Kd [5]: 0.11 µM
- Kd [10]: 1.6 µM
- Activity (dengue virus type 2 [15]): inactive
- Activity (dengue virus type 3 [16]): inactive

SMILES: COc1cccc(S(=O)(=O)NC(=O)c2cc(-c3ccc(C#CCO)s3)c(OC)cc2OC)c1
- pKa [1]: 4.7
- EC50 (dengue virus type 1 [4]): 1.8 µM
- IC50 [19]: 0.11 µM
- logD [3]: 1.6
- CC50 [22]: > 50 µM
- IC50 [20]: 0.048 µM
- Kd [5]: 0.07 µM
- IC50 [21]: 0.068 µM
- EC50 (dengue virus type 2 [6]): 2.3 µM
- Papp A→B [7]: 3.91 ×10⁻⁶ cm/s
- EC50 (dengue virus type 4 [8]): 1.8 µM
- EC50 (dengue virus type 3 [9]): 1.8 µM

SMILES: COc1cc(C)c(C(=O)NS(=O)(=O)c2ccccc2)cc1-c1ccc(C#CCO)s1
- pKa [1]: 3.8
- EC50 (dengue virus type 1 [4]): 31 µM
- IC50 [2]: 0.17 µM
- logD [3]: 1.7
- EC50 (dengue virus type 2 [6]): 34 µM
- Papp A→B [7]: 0.5 ×10⁻⁶ cm/s
- EC50 (dengue virus type 4 [8]): 41 µM
- EC50 (dengue virus type 3 [9]): 18 µM

SMILES: O=C(O)Cc1cc(CC(=O)O)cc(-c2cccc(Cl)c2)c1
- IC50 [2]: 141 µM

SMILES: O=C(O)Cc1cc(CC(=O)O)cc(-c2ccc(Cl)s2)c1
- Kd [10]: 33 µM

SMILES: COc1cccc(S(=O)(=O)NC(=O)c2cc(-c3ccc(C#CCO)s3)c(Cl)cc2OC)c1
- pKa [1]: 3.8
- EC50 (dengue virus type 1 [4]): 6.8 µM
- IC50 [2]: 0.14 µM
- logD [3]: 0.9
- Kd [5]: 0.01 µM
- EC50 (dengue virus type 2 [6]): 13 µM
- EC50 (dengue virus type 4 [8]): 7 µM
- EC50 (dengue virus type 3 [9]): 5.5 µM
